Test [1] addresses T1, Muscarinic acetylcholine receptor M5 (Homo sapiens) (UniProt P08912).
T1 sequence (whole entry): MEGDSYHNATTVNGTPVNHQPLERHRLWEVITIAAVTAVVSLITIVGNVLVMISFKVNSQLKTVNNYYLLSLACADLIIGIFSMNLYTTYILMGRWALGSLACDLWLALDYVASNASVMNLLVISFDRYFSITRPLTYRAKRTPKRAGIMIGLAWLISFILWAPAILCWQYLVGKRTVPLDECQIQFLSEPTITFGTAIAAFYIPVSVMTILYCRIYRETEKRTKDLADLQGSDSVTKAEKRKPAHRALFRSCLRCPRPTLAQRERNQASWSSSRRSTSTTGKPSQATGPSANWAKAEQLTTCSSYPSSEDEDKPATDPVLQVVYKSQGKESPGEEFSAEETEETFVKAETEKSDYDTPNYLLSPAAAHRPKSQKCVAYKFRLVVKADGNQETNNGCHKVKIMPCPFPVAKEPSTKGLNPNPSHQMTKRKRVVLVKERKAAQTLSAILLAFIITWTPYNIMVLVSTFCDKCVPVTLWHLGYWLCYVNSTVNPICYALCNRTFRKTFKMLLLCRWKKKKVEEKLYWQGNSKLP
Nature of the test: Cooperativity with acetylcholine at Muscarinic acetylcholine receptor M5. In a few lines:
(§1)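 Equilibrium ³H-NMS binding in CHO membranes expressing human m1–m5 receptors was measured with and without ACh, alone and with three agent concentrations. Data were converted to affinity ratios, meaning apparent primary-ligand affinity with agent divided by affinity without it.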

Test [2] addresses T2, Muscarinic acetylcholine receptor M2 (Homo sapiens) (UniProt P08172).
T2 sequence (whole entry): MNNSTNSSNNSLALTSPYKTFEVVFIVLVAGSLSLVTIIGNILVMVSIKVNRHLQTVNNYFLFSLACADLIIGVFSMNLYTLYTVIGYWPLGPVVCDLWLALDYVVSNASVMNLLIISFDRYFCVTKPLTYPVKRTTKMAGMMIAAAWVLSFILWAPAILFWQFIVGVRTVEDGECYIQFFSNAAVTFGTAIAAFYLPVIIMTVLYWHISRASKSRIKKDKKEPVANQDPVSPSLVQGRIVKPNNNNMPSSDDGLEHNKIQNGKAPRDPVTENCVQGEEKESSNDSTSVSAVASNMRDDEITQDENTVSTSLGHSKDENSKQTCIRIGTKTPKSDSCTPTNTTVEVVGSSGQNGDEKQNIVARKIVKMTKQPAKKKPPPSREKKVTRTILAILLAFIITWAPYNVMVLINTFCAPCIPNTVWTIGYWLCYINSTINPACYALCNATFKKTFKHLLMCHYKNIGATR
Briefly: Cooperativity with acetylcholine at human muscarinic acetylcholine receptor M2. In a few lines: as §1

Test [3] deals with T3, Muscarinic acetylcholine receptor M4 (Homo sapiens) (UniProt P08173).
T3 sequence (whole entry): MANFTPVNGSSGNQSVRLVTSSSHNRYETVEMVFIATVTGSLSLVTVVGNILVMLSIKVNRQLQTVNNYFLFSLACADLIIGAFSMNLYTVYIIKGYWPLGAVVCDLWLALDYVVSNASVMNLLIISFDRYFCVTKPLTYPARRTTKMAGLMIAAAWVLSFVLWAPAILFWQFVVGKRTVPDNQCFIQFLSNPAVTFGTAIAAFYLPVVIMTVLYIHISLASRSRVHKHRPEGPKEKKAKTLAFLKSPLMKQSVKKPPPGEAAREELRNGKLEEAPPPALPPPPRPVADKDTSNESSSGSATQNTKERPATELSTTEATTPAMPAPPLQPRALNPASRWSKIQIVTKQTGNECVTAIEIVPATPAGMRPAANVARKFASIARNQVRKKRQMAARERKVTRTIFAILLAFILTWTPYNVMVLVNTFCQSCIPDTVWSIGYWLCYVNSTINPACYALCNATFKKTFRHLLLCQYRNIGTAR
Briefly: Cooperativity with acetylcholine at human muscarinic acetylcholine receptor M4. Put shortly:
as §1

Test [4] has as its target T1, Muscarinic acetylcholine receptor M5 (Homo sapiens). Briefly: Binding affinity at the NMS liganded human muscarinic acetylcholine receptor M5 was estimated as log affinity (log1/M). In a few lines: (§2)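 Equilibrium runs were ≥2 h with 2 × 10⁻⁴ M GTP and 0.1–0.7 nM ³H-NMS. Nonspecific binding was defined with 10⁻⁶ M QNB, and bound ligand was filtered and counted. Log affinities came from semiquantitative plus off-rate, quantitative equilibrium, or nonequilibrium assays, fitted by nonlinear least squares to the allosteric ternary complex model.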

The target in test [5] is T4, Muscarinic acetylcholine receptor M1 (Homo sapiens) (UniProt P11229).
T4 sequence (whole entry): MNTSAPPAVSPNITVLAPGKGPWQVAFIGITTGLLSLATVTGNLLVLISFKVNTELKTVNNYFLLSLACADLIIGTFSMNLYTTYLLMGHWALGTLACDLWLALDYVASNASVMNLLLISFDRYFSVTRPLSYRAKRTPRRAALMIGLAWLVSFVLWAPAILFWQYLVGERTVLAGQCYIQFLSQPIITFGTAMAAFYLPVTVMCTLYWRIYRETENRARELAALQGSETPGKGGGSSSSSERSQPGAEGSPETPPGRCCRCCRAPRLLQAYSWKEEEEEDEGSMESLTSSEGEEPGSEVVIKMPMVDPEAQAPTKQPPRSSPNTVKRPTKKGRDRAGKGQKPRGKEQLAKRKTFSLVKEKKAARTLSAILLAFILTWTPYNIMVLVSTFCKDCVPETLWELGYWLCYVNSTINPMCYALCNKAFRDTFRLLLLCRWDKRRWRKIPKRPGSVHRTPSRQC
Briefly: Binding affinity at the NMS liganded human muscarinic acetylcholine receptor M1 was estimated as log affinity (log1/M). Put shortly: as §2

The target in test [6] is T3, Muscarinic acetylcholine receptor M4 (Homo sapiens). Nature of the test: Cooperativity with NMS at human muscarinic acetylcholine receptor M4. Put shortly: as §1
Test [7] addresses T2, Muscarinic acetylcholine receptor M2 (Homo sapiens). Briefly: Binding affinity at the unliganded human muscarinic acetylcholine receptor M2 was estimated as log affinity (log1/M). In a few lines: as §2
Test [8] has as its target Muscarinic acetylcholine receptor M3 (Homo sapiens) (UniProt P20309). Briefly: Binding affinity at the unliganded human muscarinic acetylcholine receptor M3 was estimated as log affinity (log1/M). Put shortly:
as §2

Test [9] has as its target T3, Muscarinic acetylcholine receptor M4 (Homo sapiens). Nature of the test: Binding affinity at the NMS liganded human muscarinic acetylcholine receptor M4 was estimated as log affinity (log1/M). In a few lines: as §2
Test [10] concerns the target Muscarinic acetylcholine receptor M3 (Homo sapiens) (UniProt P20309). Nature of the test: Cooperativity with NMS at human muscarinic acetylcholine receptor M3. In a few lines:
as §1

In test [11] the target is T4, Muscarinic acetylcholine receptor M1 (Homo sapiens). Briefly: Cooperativity with NMS at human muscarinic acetylcholine receptor M1. Put shortly:
as §1

Test [12] has as its target Muscarinic acetylcholine receptor M3 (Homo sapiens) (UniProt P20309). Briefly: Binding affinity at the NMS liganded human muscarinic acetylcholine receptor M3 was estimated as log affinity (log1/M). Put shortly:
as §2

The target in test [13] is T1, Muscarinic acetylcholine receptor M5 (Homo sapiens). Briefly: Cooperativity with NMS at Muscarinic acetylcholine receptor M5. In a few lines:
as §1

Test [14] has the same target. Briefly: Binding affinity at the unliganded Muscarinic acetylcholine receptor M5 was estimated as log affinity (log1/M). In a few lines:
as §2

The target in test [15] is T3, Muscarinic acetylcholine receptor M4 (Homo sapiens). Nature of the test: Binding affinity at the unliganded human muscarinic acetylcholine receptor M4 was estimated as log affinity (log1/M). In a few lines: as §2
For test [16], the target named is T4, Muscarinic acetylcholine receptor M1 (Homo sapiens). Briefly: Binding affinity at the unliganded human muscarinic acetylcholine receptor M1 was estimated as log affinity (log1/M). Put shortly:
as §2

Test [17] has as its target Muscarinic acetylcholine receptor M3 (Homo sapiens) (UniProt P20309). Nature of the test: Cooperativity with acetylcholine at human muscarinic acetylcholine receptor M3. Put shortly:
as §1

The target in test [18] is T4, Muscarinic acetylcholine receptor M1 (Homo sapiens). Briefly: Cooperativity with acetylcholine at human muscarinic acetylcholine receptor M1. Put shortly:
as §1

Test [19] concerns the target T2, Muscarinic acetylcholine receptor M2 (Homo sapiens). Briefly: Binding affinity at the NMS liganded human muscarinic acetylcholine receptor M2 was estimated as log affinity (log1/M). Put shortly: as §2
Test [20] has the same target. Nature of the test: Cooperativity with NMS at human muscarinic acetylcholine receptor M2. In a few lines: as §1

Each structure is given as a SMILES string. Bounds are passed on as bounds.

Chain of Muscarinic acetylcholine receptor M3 (Homo sapiens) (P20309 whole entry, looked up): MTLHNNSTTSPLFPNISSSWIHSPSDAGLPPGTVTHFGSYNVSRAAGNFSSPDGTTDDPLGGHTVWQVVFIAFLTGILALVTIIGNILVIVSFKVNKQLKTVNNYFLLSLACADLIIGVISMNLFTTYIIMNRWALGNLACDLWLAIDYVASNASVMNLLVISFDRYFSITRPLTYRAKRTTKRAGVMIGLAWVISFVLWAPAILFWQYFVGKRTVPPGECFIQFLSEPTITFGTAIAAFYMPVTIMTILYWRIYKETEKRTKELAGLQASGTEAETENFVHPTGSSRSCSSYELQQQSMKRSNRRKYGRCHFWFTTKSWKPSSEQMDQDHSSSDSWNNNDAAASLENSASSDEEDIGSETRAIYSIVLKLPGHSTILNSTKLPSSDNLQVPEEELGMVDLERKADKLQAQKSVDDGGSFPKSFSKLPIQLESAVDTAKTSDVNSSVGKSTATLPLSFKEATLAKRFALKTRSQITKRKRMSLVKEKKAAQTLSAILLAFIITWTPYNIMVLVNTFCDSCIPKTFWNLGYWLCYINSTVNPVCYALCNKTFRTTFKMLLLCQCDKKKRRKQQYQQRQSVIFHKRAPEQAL

In the case of `COc1cc2c(cc1OC)[C@@]13CC[N+]4(CCl)CC5=CCO[C@H]6CC(=O)N2[C@H]1[C@H]6[C@H]5C[C@@H]34` (stereo not given in full), the Cooperativity was less than 0.2 in test [1]; less than 0.2 in [2]; 1.19 in [3]; 1.19 in test [6]; 0.2 in test [10]; 0.2 in [11]. The Cooperativity is 0.2 in [13], greater than 0.2 in test [17], 0.2 in test [18] and 2 in [20]. Also, the Affinity in test [4] was 3.3; in test [5], 4.1; in test [7], 4.2; in test [8] it was 3.7; in test [9], 4.3; in [12], 3.3. For the same compound, the Affinity in test [14] is 3.7; in [15] it was 4.3; in test [16], 4.4; in test [19] it was 4.4.

Source of the values: ChEMBL document CHEMBL1132569.
